From ChEMBL document CHEMBL1159038, “Synthetic studies on selective adenosine A2A receptor antagonists: synthesis and structure-activity relationships of novel benzofuran derivatives” (Bioorg Med Chem Lett, 2010)

Tests used:
[1] = target: Adenosine receptor A2a (Homo sapiens) (UniProt P29274); experiment: Inhibition of [3H]CGS21680 binding to human adenosine A2A receptor at 0.01 umol/L by scintillation counting
Method in brief: (§1)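 Membranes from cells transfected with human A2A receptor, diluted 20-fold in 50 mmol/L Tris pH 7.4 with 120 mmol/L NaCl, 5 mmol/L KCl, 10 mmol/L MgCl2, 2 mmol/L CaCl2 and 2 U/mL adenosine deaminase. Incubated with [3H]CGS21680 (final 75 nmol/L) and test drug, 25 °C for 90 min. Filtered through 0.5% polyethyleneimine-treated filters, then scintillation counted. Nonspecific binding with 50 µmol/L NECA. Triplicate average.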

[2] = target: Adenosine receptor A2a (Homo sapiens) (UniProt P29274); experiment: Inhibition of [3H]CGS21680 binding to human adenosine A2A receptor at 0.1 umol/L by scintillation counting; method in brief: as §1
[3] = target: Adenosine receptor A2a (Homo sapiens) (UniProt P29274); experiment: Inhibition of [3H]CGS21680 binding to human adenosine A2A receptor at 1 umol/L by scintillation counting; method in brief: as §1
Mus musculus = experiment: Antiparkinsonian effect in mouse assessed as inhibition of CGS-21680-induced catalepsy at 10 mg/kg, po; type: functional
Method in brief: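 Compounds were given orally at 10 mg/kg to mice. Catalepsy was induced with CGS, and inhibition of catalepsy is expressed as %.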

[4] = Intrinsic clearance in rat liver microsomes; type: ADME, Microsome
Method in brief: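 Rat liver microsomal incubations gave the apparent intrinsic clearance (CL_int). This was corrected for the free fraction of compound in the incubation to give CL_int/f_m.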

[5] = target: T1, Adenosine receptor A1 (Homo sapiens) (UniProt P30542); experiment: Antagonist activity at human adenosine A1 receptor at 1 umol/L; type: functional
T1 sequence (whole entry): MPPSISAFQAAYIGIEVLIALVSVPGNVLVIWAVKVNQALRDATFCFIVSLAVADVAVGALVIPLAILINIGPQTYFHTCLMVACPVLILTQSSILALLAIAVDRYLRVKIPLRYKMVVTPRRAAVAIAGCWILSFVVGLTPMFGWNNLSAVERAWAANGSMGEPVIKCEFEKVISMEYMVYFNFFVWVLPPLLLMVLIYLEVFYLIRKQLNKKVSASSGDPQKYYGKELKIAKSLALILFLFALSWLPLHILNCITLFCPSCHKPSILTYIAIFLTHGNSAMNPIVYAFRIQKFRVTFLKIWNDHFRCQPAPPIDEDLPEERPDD

[6] = target: T1, Adenosine receptor A1 (Homo sapiens); experiment: Antagonist activity at human adenosine A1 receptor at 10 umol/L; type: functional
[7] = target: T2, Adenosine receptor A2b (Homo sapiens) (UniProt P29275); experiment: Antagonist activity at human adenosine A2B receptor at 1 umol/L; type: functional
T2 sequence (whole entry): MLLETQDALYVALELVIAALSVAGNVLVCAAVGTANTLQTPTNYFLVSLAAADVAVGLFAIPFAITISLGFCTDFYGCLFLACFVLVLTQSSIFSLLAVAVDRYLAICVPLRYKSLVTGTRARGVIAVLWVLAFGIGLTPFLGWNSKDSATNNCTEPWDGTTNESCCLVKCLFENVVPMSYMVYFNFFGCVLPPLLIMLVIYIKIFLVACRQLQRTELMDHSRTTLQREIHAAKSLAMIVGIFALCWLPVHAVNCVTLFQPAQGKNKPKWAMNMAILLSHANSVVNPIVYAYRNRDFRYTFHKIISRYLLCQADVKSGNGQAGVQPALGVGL

[8] = target: T2, Adenosine receptor A2b (Homo sapiens); experiment: Antagonist activity at human adenosine A2B receptor at 10 umol/L; type: functional

Adenosine receptor A2a (Homo sapiens), sequence (P29274 whole entry): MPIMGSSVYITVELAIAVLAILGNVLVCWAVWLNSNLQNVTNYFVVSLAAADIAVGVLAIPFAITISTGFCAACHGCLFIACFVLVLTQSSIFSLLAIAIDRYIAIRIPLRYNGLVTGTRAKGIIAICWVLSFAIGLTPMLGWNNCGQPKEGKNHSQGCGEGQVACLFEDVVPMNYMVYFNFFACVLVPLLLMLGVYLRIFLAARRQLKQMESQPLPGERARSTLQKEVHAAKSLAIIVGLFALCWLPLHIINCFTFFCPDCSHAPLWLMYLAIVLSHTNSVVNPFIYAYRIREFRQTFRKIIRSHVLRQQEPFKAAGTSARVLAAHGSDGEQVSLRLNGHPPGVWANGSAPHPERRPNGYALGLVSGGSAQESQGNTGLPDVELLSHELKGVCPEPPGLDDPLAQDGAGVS

Row | SMILES | inhibition [1] [%] | inhibition [2] [%] | inhibition [3] [%] | CLint scaled [4] [mL/min/kg] | inhibition [5] [%] | inhibition [6] [%] | inhibition [7] [%] | inhibition [8] [%] | inhibition in vivo at 10 mg/kg (Mus musculus) [%]
1 | COc1ccc(-c2csc(-c3ccc(C)nc3)n2)c2cc(C(=O)Nc3ccc(Cn4ccnc4)cc3)oc12 | 12 | 23 | 20 |  |  |  |  |  | 
2 | COC(=O)c1ccc(OC)c2oc(C(=O)Nc3cccc(F)c3)cc12 | 14 | 58 | 86 |  |  |  |  |  | 48
3 | COc1ccc(-c2csc(-c3ccc(C)nc3)n2)c2cc(C(=O)Nc3ccc(F)cc3)oc12 | 17 | 6 | 4 |  |  |  |  |  | 
4 | COC(=O)c1ccc(OC)c2oc(C(=O)Nc3ccc(Cl)cc3)cc12 | 1 | 43 | 77 |  |  |  |  |  | 
5 | COc1ccc(-c2csc(C)n2)c2cc(C(=O)Nc3ccc(F)cc3)oc12 | 1 | 15 | 60 |  |  |  |  |  | 
6 | COc1ccc(-c2ccc(Cl)cc2)c2cc(C(=O)Nc3ccc(Cn4ccnc4)cc3)oc12 | 8 | 33 |  |  |  |  |  |  | 
7 | COC(=O)c1ccc(OC)c2oc(C(=O)Nc3ccccc3)cc12 | 6 | 49 | 86 | 758 |  |  |  |  | 
8 | COc1ccc(-c2ccccc2)c2cc(C(=O)NN3CCOCC3)oc12 | 39 | 81 | 103 | 20.3 | 37 | 82 | 81 | 98 | 78
9 | COC(=O)Nc1cc2c(-c3ccccc3)ccc(OC)c2o1 | 28 | 85 |  |  |  |  |  |  | 86
10 | COc1ccc(NC(=O)c2cc3c(-c4csc(-c5ccccc5)n4)ccc(OC)c3o2)cc1 | 6 | 11 |  |  |  |  |  |  | 
11 | COc1ccc(-c2ccccc2)c2cc(NC(=O)Oc3ccc(F)cc3)oc12 | 11 | 32 |  |  |  |  |  |  | 
12 | COc1ccc(-c2ccc(OC)c3oc(C(=O)Nc4ccc(Cn5ccnc5)cc4)cc23)cc1 | 24 | 63 | 90 |  | -4 |  |  | 4 | 54
13 | COc1ccc(-c2ccccc2)c2cc(NC(=O)Oc3ccccc3)oc12 | 23 | 65 |  |  |  |  |  |  | 34
14 | COC(=O)c1ccc(OC)c2oc(C(=O)Nc3ccc(Cn4ccnc4)cc3)cc12 | 40 | 80 | 98 |  |  |  |  |  | 0
15 | COC(=O)c1ccc(OC)c2oc(C(=O)Nc3ccc(OC)cc3)cc12 |  | 53 | 91 |  |  |  |  |  | 

The next lines start with results.

Row | inhibition [1] [%] | inhibition [2] [%] | inhibition [3] [%] | CLint scaled [4] [mL/min/kg] | inhibition [5] [%] | inhibition [6] [%] | inhibition [7] [%] | inhibition [8] [%] | SMILES | inhibition in vivo at 10 mg/kg (Mus musculus) [%]
16 | 24 | 64 | 95 | 2600 | 9 | 10 | 1 | 1 | COc1ccc(-c2ccccc2)c2cc(C(=O)Nc3ccc(Cn4ccnc4)cc3)oc12 | 12
17 | 62 | 91 |  |  |  |  |  |  | COc1ccc(-c2ccccc2)c2cc(NC(C)=O)oc12 | 28
18 | 18 | 28 |  |  |  |  |  |  | COc1ccc(-c2ccc(Cl)cc2)c2cc(C(=O)Nc3ccncc3)oc12 | 
19 | 22 | 37 |  |  |  |  |  |  | COc1ccc(-c2ccccc2)c2cc(NC(=O)Nc3ccc(F)cc3)oc12 | 
20 | 11 | 31 |  |  |  |  |  |  | COc1ccc(-c2ccccc2)c2cc(C(=O)Nc3ccncc3)sc12 | 
21 |  | -2 | -8 |  |  |  |  |  | CCOC(=O)c1ccc(-c2ccc(OC)c3oc(C(=O)Nc4ccccc4)cc23)cc1 | 
22 | 13 | 49 | 67 |  |  |  |  |  | COc1ccc(-c2ccccc2)c2cc(C(=O)Nc3ccc(F)cc3)oc12 | 
23 | 57 | 88 |  |  |  |  |  |  | CNC(=O)c1cc2c(-c3ccccc3)ccc(OC)c2o1 | 18
24 | 83 | 101 |  |  |  |  |  |  | COc1ccc(-c2ccccc2)c2cc(C(=O)Nc3c(Cl)cncc3Cl)oc12 | 74
25 |  |  | 100 | 580 | 20 | 77 | 21 | 58 | COc1ccc(-c2ccccc2)c2cc(C(=O)Nc3ccncc3)oc12 | 40
26 | 25 | 20 |  |  |  |  |  |  | COc1ccc(-c2ccccc2)c2cc(C(=O)Nc3ccc(Cn4ccnc4)cc3)sc12 | 
